Experiments:
[1] = target: T1, Kinesin-like protein KIF11 (Homo sapiens, UniProt P52732); assay: Inhibition of Eg5 by ATPase assay; type: functional
T1 sequence (P52732 whole entry): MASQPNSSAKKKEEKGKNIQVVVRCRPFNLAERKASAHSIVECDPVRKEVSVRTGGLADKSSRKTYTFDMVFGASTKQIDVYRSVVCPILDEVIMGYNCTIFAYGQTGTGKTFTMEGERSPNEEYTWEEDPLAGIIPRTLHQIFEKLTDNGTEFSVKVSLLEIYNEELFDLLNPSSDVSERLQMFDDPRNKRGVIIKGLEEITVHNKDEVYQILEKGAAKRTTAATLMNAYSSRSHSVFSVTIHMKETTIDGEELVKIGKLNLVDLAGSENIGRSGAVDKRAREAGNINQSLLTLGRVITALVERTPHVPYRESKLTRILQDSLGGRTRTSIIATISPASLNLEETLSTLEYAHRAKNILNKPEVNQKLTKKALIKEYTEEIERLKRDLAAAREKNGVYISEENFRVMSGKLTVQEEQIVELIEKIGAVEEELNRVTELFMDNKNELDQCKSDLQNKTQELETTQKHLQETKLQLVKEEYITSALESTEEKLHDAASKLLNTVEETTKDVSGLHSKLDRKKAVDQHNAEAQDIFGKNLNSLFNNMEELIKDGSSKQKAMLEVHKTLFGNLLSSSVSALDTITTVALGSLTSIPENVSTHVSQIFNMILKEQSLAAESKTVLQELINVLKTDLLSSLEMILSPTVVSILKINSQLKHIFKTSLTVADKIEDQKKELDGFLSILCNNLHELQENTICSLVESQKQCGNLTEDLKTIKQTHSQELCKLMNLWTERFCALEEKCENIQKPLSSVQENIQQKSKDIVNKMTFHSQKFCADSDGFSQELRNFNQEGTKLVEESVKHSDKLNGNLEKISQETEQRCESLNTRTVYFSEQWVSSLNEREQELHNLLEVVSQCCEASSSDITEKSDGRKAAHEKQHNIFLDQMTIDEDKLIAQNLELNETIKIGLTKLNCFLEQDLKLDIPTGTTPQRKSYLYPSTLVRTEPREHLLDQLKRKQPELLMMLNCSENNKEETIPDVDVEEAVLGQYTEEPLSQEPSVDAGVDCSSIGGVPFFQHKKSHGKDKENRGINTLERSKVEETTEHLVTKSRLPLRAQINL
Summary of the method: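 Eg5 motor-domain protein ATPase activity read with a Kinase-Glo luminescent ATP kit. IC50 taken from dose–response curves of triplicate data points. Values are means ± SD of three independent experiments.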

[2] = system: A2780; assay: Antiproliferative activity against human A2780 cells; type: functional, cell-based
Summary of the method: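 A2780 ovarian carcinoma cells were exposed to compound for 72 h. IC50 derived from dose–response curves of triplicate data points, reported as the mean ± SD of three independent experiments.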

[3] = system: A2780; assay: Mitotic index in A2780 cells at M phase at 0.257 uM; type: functional, Homo sapiens
Summary of the method: (§1)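 A2780 cells were treated for 17 h at 0.257 or 0.328 µM, with nocodazole 0.1 µM as positive control and DMSO 0.08% as negative control. Cell-cycle profile (% G1, S, G2+M) and mitotic index (% cells in M phase) were quantified by flow cytometry.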

[4] = system: A2780; assay: Cell cycle arrest in A2780 cells by accumulation at S phase at 0.328 uM; type: functional, Homo sapiens; summary of the method: as §1
[5] = system: MDA-MB-231; assay: Antiproliferative activity against human MDA-MB-231 cells; type: functional, cell-based
Summary of the method: (§2)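 Each tumour cell line in the panel was exposed to compound for 72 h, and IC50 was determined after that exposure.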

[6] = system: A2780; assay: Cell cycle arrest in A2780 cells by accumulation at G1 phase at 0.328 uM; type: functional, Homo sapiens; summary of the method: as §1
[7] = system: NCI-H446; assay: Antiproliferative activity against human NCI-H446 cells; type: functional, cell-based; summary of the method: as §2
[8] = system: M109; assay: Antiproliferative activity against mouse M109 cells; type: functional, cell-based; summary of the method: as §2
[9] = system: DU-145; assay: Antiproliferative activity against human Du145 cells; type: functional, cell-based; summary of the method: as §2
[10] = system: PC-3; assay: Antiproliferative activity against human PC3 cells; type: functional, cell-based; summary of the method: as §2
[11] = system: HCT-116; assay: Antiproliferative activity against human HCT116 cells; type: functional, cell-based; summary of the method: as §2
[12] = system: A2780; assay: Mitotic index in A2780 cells at M phase at 0.328 uM; type: functional, Homo sapiens; summary of the method: as §1
[13] = system: A2780; assay: Cell cycle arrest in A2780 cells by accumulation at G2/M phase at 0.328 uM; type: functional, Homo sapiens; summary of the method: as §1
[14] = system: A2780; assay: Antiproliferative activity against human A2780S cells; type: functional, cell-based; summary of the method: as §2
[15] = system: A2780; assay: Cell cycle arrest in A2780 cells by accumulation at G2/M phase at 0.257 uM; type: functional, Homo sapiens; summary of the method: as §1
[16] = system: MDA-MB-468; assay: Antiproliferative activity against human MDA-MB-468 cells; type: functional, cell-based; summary of the method: as §2
[17] = system: LNCaP; assay: Antiproliferative activity against human LNCaP cells; type: functional, cell-based; summary of the method: as §2
[18] = system: A2780; assay: Antiproliferative activity against human A2780-TAXR cells; type: functional, cell-based; summary of the method: as §2
[19] = system: P388; assay: Antiproliferative activity against mouse P388 cells; type: functional, cell-based; summary of the method: as §2
[20] = system: CCRF-CEM; assay: Antiproliferative activity against human CCRF-CEM cells; type: functional, cell-based; summary of the method: as §2
[21] = system: A2780; assay: Cell cycle arrest in A2780 cells by accumulation at G1 phase at 0.257 uM; type: functional, Homo sapiens; summary of the method: as §1
[22] = system: SHP77; assay: Antiproliferative activity against human SHP77 cells; type: functional, cell-based; summary of the method: as §2
[23] = system: SW-620; assay: Antiproliferative activity against human SW620 cells; type: functional, cell-based; summary of the method: as §2
[24] = system: A2780; assay: Cell cycle arrest in A2780 cells by accumulation at S phase at 0.257 uM; type: functional, Homo sapiens; summary of the method: as §1
[25] = system: A2780; assay: Cell cycle arrest in A2780 cells by accumulation at G1 phase at 0.1 uM; type: functional, Homo sapiens; summary of the method: as §1
[26] = system: A2780; assay: Cell cycle arrest in A2780 cells by accumulation at G2/M phase at 0.1 uM; type: functional, Homo sapiens; summary of the method: as §1
[27] = system: A2780; assay: Mitotic index in A2780 cells at M phase at 0.1 uM; type: functional, Homo sapiens; summary of the method: as §1
[28] = system: A2780; assay: Cell cycle arrest in A2780 cells by accumulation at S phase at 0.1 uM; type: functional, Homo sapiens; summary of the method: as §1

CNC(=O)N1Cc2c(ccc(C)c2C)C(c2ccccc2)C1 (stereo not given)
IC50 [1]: > 25 µM

Cc1ccc2c(c1C)CN(C(=O)N1CCOCC1)CC2c1ccccc1 (stereo not given)
IC50 [1]: 22.3 µM

Cc1ccc2c(c1C)CN(C(C)C)CC2c1ccccc1 (stereo not given)
IC50 [1]: 11 µM | IC50 [2]: 6.28 µM

CC(=O)N1Cc2c(ccc(C)c2C)C(c2ccccc2)C1 (stereo not given)
IC50 [1]: 17.9 µM

Cc1ccc2c(c1C)CN(C(=O)c1ccccc1)CC2c1ccccc1 (stereo not given)
IC50 [1]: 16.4 µM | IC50 [2]: 7.77 µM

COC(=O)N1Cc2c(ccc(C)c2C)C(c2ccccc2)C1 (stereo not given)
IC50 [1]: 14.4 µM

CN(C)C(=O)N1Cc2c(Cl)cccc2C(c2cccc(O)c2)C1 (stereo not given)
IC50 [1]: > 25 µM

Cc1ccc2c(c1C)CN(C(=O)N(C)C)CC2c1cccc(C(F)(F)F)c1 (stereo not given)
IC50 [1]: 13.2 µM

Cc1ccc2c(c1C)CN(CCCCN(C)C)CC2c1ccccc1 (stereo not given)
IC50 [1]: 5.36 µM | IC50 [2]: 1.86 µM

COc1ccc2c(c1)CN(C(=O)N(C)C)CC2c1cccc(O)c1 (stereo not given)
IC50 [1]: 0.617 µM | IC50 [2]: 0.402 µM

Cc1ccc2c(c1C)CN(CCc1ccccc1)CC2c1ccccc1 (stereo not given)
IC50 [1]: > 25 µM

Cc1ccc2c(c1C)CN(C(=O)N(C)C)C[C@@H]2c1cccc(O)c1
Activity [3]: 39.3% | Activity [4]: 5.9% | IC50 [5]: 0.48 µM | Activity [6]: 3.1% | IC50 [7]: 0.36 µM | IC50 [8]: 0.259 µM | IC50 [9]: 0.484 µM | IC50 [10]: 0.223 µM | IC50 [11]: 0.259 µM | Activity [12]: 52.2% | Activity [13]: 84% | IC50 [14]: 0.267 µM | Activity [15]: 73.2% | IC50 [16]: 0.35 µM | IC50 [17]: 0.807 µM | IC50 [18]: 0.215 µM | IC50 [19]: 0.46 µM | IC50 [20]: 0.282 µM | Activity [21]: 9.1% | IC50 [22]: 0.261 µM | IC50 [23]: 0.466 µM | IC50 [2]: 0.234 µM | Activity [24]: 11.8%

Cc1ccc2c(c1C)CN(CCCCN)CC2c1ccccc1 (stereo not given)
IC50 [1]: 4.65 µM | IC50 [2]: 2.37 µM

Cc1ccc2c(c1C)CN(CCn1cccc1)CC2c1ccccc1 (stereo not given)
IC50 [1]: > 25 µM

CN(C)C(=O)N1Cc2cc(Cl)ccc2C(c2cccc(O)c2)C1 (stereo not given)
IC50 [1]: 2.49 µM | IC50 [2]: 1.19 µM

CN(C)C(=O)N1Cc2c(Br)cccc2C(c2cccc(O)c2)C1 (stereo not given)
IC50 [1]: > 25 µM

COc1ccc2c(c1OC)CN(C(=O)N(C)C)CC2c1cccc(O)c1 (stereo not given)
IC50 [1]: 12.8 µM | IC50 [2]: 2.92 µM

CN(C)C(=O)N1Cc2cc(F)ccc2C(c2cccc(O)c2)C1 (stereo not given)
IC50 [1]: > 25 µM

Cc1ccc2c(c1C)CN(CCCN(C)C)CC2c1ccccc1 (stereo not given)
IC50 [1]: 8.88 µM | IC50 [2]: 3.24 µM

Cc1ccc2c(c1C)CN(C(=O)N(C)CCCN(C)C)CC2c1ccccc1 (stereo not given)
IC50 [1]: 5.44 µM | IC50 [2]: 1.21 µM

Cc1ccc2c(c1C)CN(C(=O)N(C)C)CC2c1cccc(Cl)c1 (stereo not given)
IC50 [1]: 3.48 µM | IC50 [2]: 3.02 µM

Cc1ccc2c(c1C)CN(C)CC2c1ccccc1 (stereo not given)
IC50 [1]: 18.4 µM | IC50 [2]: 7.3 µM

CCN1Cc2c(ccc(C)c2C)C(c2ccccc2)C1 (stereo not given)
IC50 [1]: 25.2 µM | IC50 [2]: 5.3 µM

Cc1ccc2c(c1C)CNCC2c1ccccc1 (stereo not given)
IC50 [1]: 8.33 µM | IC50 [2]: 9.04 µM

Cc1ccc2c(c1C)CN(C(=O)N1CCCCC1)CC2c1ccccc1 (stereo not given)
IC50 [1]: 12.8 µM | IC50 [2]: 2.83 µM

Cc1ccc2c(c1C)CN(CCCN)CC2c1ccccc1 (stereo not given)
IC50 [1]: 3.06 µM | IC50 [2]: 2.42 µM

CN(C)C(=O)N1Cc2c(ccc(Cl)c2Cl)C(c2cccc(O)c2)C1 (stereo not given)
IC50 [1]: 1.27 µM | IC50 [2]: 3.44 µM

Cc1ccc2c(c1C)CN(S(C)(=O)=O)CC2c1ccccc1 (stereo not given)
IC50 [1]: > 25 µM

Cc1ccc2c(c1C)CN(C(=O)N(C)C)CC2c1ccccc1 (stereo not given)
IC50 [1]: 2.75 µM | IC50 [2]: 1.2 µM

Cc1ccc2c(c1C)CN(C(=O)N(C)C)CC2c1cccc(O)c1 (stereo not given)
IC50 [1]: 0.306 µM | IC50 [2]: 0.376 µM

CCOC(=O)N1Cc2c(ccc(C)c2C)C(c2ccccc2)C1 (stereo not given)
IC50 [1]: > 25 µM

Cc1cccc2c1CN(C(=O)N(C)C)CC2c1cccc(O)c1 (stereo not given)
IC50 [1]: 4.71 µM | IC50 [2]: 2.05 µM

CN(C)C(=O)N1Cc2ccccc2C(c2cccc(O)c2)C1 (stereo not given)
IC50 [1]: > 25 µM

Cc1ccc2c(c1C)CN(CCN)CC2c1ccccc1 (stereo not given)
IC50 [1]: 2.27 µM | IC50 [2]: 2.31 µM

CN(C)C(=O)N1Cc2c(ccc3c2OCC3)C(c2cccc(O)c2)C1 (stereo not given)
IC50 [1]: 0.639 µM | IC50 [2]: 0.235 µM

Cc1ccc2c(c1C)CN(C(N)=O)CC2c1ccccc1 (stereo not given)
IC50 [1]: > 25 µM

CN(C)C(=O)N1Cc2cc(I)ccc2C(c2cccc(O)c2)C1 (stereo not given)
IC50 [1]: 0.317 µM | IC50 [2]: 0.363 µM

Cc1ccc2c(c1C)CN(C(=O)N(C)C)CC2c1ccc(O)cc1 (stereo not given)
IC50 [1]: > 25 µM

CN(C)C(=O)N1Cc2c(F)cccc2C(c2cccc(O)c2)C1 (stereo not given)
IC50 [1]: > 25 µM

COc1cccc2c1CN(C(=O)N(C)C)CC2c1cccc(O)c1 (stereo not given)
IC50 [1]: 1.78 µM | IC50 [2]: 0.332 µM

Cc1ccc2c(c1)CN(C(=O)N(C)C)CC2c1cccc(O)c1 (stereo not given)
IC50 [1]: 0.595 µM | IC50 [2]: 0.851 µM

CCc1cccc2c1CN(C(=O)N(C)C)CC2c1cccc(O)c1 (stereo not given)
IC50 [1]: 0.344 µM | IC50 [2]: 0.186 µM

CN(C)C(=O)N1Cc2cc(Br)ccc2C(c2cccc(O)c2)C1 (stereo not given)
IC50 [1]: 0.808 µM | IC50 [2]: 0.879 µM

COC(=O)Nc1nc2cc(C(=O)c3cccs3)ccc2[nH]1 [NOCODAZOLE]
Activity [25]: 12% | Activity [26]: 62.1% | Activity [27]: 23.7% | Activity [28]: 15.7%
